# Only some compounds are listed: those with a hit (about 2.2% of all), similar ones and a draw of the others.
# RBBP9 inhibitor: inhibitors of human serine hydrolase RBBP9 | O75884 | recombinant RBBP9, FP-Rh probe fluorescence polarization | inhibition, % at 7.94 µM | hit rate 0.2% among 220,000;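 active means inhibition above the campaign mean of all tested compounds plus 3 SD, cut at about 14% in these data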;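 further: plate controls were DMSO wells with RBBP9 for no effect and wells lacking RBBP9 protein for full effect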
# Target sequence (O75884 whole entry, looked up): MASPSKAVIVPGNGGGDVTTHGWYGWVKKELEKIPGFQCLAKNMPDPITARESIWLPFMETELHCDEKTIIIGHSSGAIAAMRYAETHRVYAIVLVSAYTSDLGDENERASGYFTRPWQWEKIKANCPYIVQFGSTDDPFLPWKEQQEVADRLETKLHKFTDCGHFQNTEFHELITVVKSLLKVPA
#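 system = RBBP9 protein | input = RBBP9 at 2.5 µM in dispensed solution, before mixing | measured by = fluorescence polarization (mP), excitation 525 nm, emission 598 nm | incubation = enzyme-compound preincubation 30 min, then probe labeling 45 min, 25 °C | buffer or medium = Tris-NaCl-Pluronic buffer, pH 8.0 | compound = single dose 7.94 µM | also added = FP-Rh probe, 375 nM dispensing solution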
# Redox H2O2 prof: compounds producing H2O2 with reducing agent – biochemical, NIH compound library profiling, artefact control for MLSCN library redox annotation, primary screen; DTT-dependent redox cycling H2O2, phenol red/HRP absorbance; 100% = 100 µM peroxide control, 0% = buffer; activation, % at 10 µM; hit rate 0.03% among 200,000; AID 878;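 active means activation of at least 50% relative to the plate's high and low controls in the primary single-dose screen; inactive means activation below 50%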;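 further: compound incubated with DTT at 0.8 mM final as the reducing agent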
# PKD1 kinase inh: inhibitors of human PKD1 kinase; PKD1 kinase fluorescence polarization assay; Q15139; inhibition, % (test concentration not listed); hit rate 0.056% among 200,000; in the data active means inhibition above about 50%
# Wee1 degr inh: inhibitors of human Wee1 degradation; hit rate 1.2% among 220,000; AID 1321; HeLa Luc-Wee1K328M stability, luciferase luminescence; 100% = proteasome inhibitor MG132 effect; reporter increase, % at 5 µM;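 active means activation above the mean of all tested compounds plus 3 SD, set per screening run, cut at about 8.8% in these data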;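 further: cells exposed to compound for 20 h before luminescence read; 0% = DMSO alone and 100% = MG132 at 30 µM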
# p97 ATPase inh: inhibitors of human p97 ATPase | inhibition, % at 8 µM | hit rate 0.42% among 220,000 | P55072 | recombinant p97 ATPase, Kinase-Glo ATP luminescence, 3 h | AID 1481; in the data active means inhibition above about 15%;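 further: 0% = DMSO vehicle and 100% = wells lacking enzyme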
# Arbovirus anti: arbovirus infection inhibition; arbovirus infection cell-based antiviral screen; inhibition, % at 10 µM; hit rate 0.37% among 200,000; AID 1251; in the data active means inhibition above about 30%
# RBBP9 inh conf: confirmation of human RBBP9 inhibitors; hit rate 36% among 410; shares compounds with RBBP9 inhibitor; recombinant RBBP9, FP-Rh probe fluorescence polarization; inhibition, % at 7.94 µM;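 active means inhibition above the hit cutoff derived for the primary screen, cut at about 15% in these data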;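 further: 0% = RBBP9 with DMSO and 100% = wells lacking RBBP9 protein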
# * = called active by the depositor; / = no result shown.
SMILES,RBBP9 inhibitor,Redox H2O2 prof,PKD1 kinase inh,Wee1 degr inh,p97 ATPase inh,Arbovirus anti,RBBP9 inh conf
CCNC(=O)CSc1nnc(-c2cc(-c3ccc(Cl)cc3)nc3ccccc23)o1,-2,1,-3,1,-4,-11,/
CNCc1ccccc1Sc1cc(O)ccc1O,18*,0,2,0,-2,-9,84*
CN(C)n1cnc2ccsc2c1=O,-4,0,-9,-1,3,7,/
CC(C)(C)N1CCC1C(N)=O (stereo unspecified),18*,/,/,2,10,/,2
CC1CCN(Cc2nnnn2-c2cccc([N+](=O)[O-])c2)CC1,-1,0,-2,-1,-2,0,/
CCCCSc1cnn(-c2ccccc2)c(=O)c1SCCCC,16*,1,0,4,-4,6,-3
O=C(NCc1ccc2c(c1)OCO2)C1CC(=O)N(c2ccc(F)cc2)C1 (stereo unspecified),17*,0,-3,0,1,-2,2
Cc1ccc2c(c1)c1cccc3c1n2CCN3CCC(N)=O,17*,1,-12,0,9,-13,14
Cc1csc2c(SCC(=O)NNC(=O)C(Cl)Cl)ncnc12,-4,/,/,-1,8,/,/
CCOC(=O)C1CCN(c2nc(N)c3c(N)nc(SCC(=O)O)cc3c2C#N)CC1,17*,/,/,-2,55*,/,39*
COC(=O)Cc1cc(OC)c(OC)cc1S(=O)(=O)N(C)C,-1,-1,1,0,-1,-2,/
O=C(NCc1ccc2c(c1)OCO2)c1ccc2c(c1)OCCO2,2,0,-2,-4,-1,2,/
O=C(Oc1ccc(-c2cnc3ccccc3n2)cc1)c1ccc(Br)o1,17*,0,-5,-2,2,-12,-4
CC1(C)Cc2cccc(C(=O)Nc3ccc(F)cc3F)c2O1,-13,/,/,-2,-1,/,/
O=C(CC1C(=O)NCCN1Cc1ccccc1C(F)(F)F)NCCc1ccccn1 (stereo unspecified),-1,0,6,3,3,5,/
C/C(=C\C(=O)c1cccnc1)Nc1ccc(O)cc1,43*,0,-4,4,13,-18,10
O=C(/C(Cl)=C/Nc1ccc(Br)cn1)C(F)(F)F,-8,0,-3,-1,3,19,/
Cc1cc(C)c(S(=O)(=O)c2ccc(Cl)cc2C)c(Cl)n1,-4,1,-2,5,2,-7,/
O=C(CSc1ccc2ccccc2n1)c1ccccc1,18*,/,/,3,3,/,4
Cc1cccc(NS(=O)(=O)c2cc(NC(=O)CC(=O)c3ccc([N+](=O)[O-])cc3)ccc2C)c1,30*,-1,-1,1,4,8,16*
CC1=CC(=NOC(=O)/C=C/c2ccccc2)C=C(C)C1=O,17*,-4,1,1,-1,-5,79*
CN(C)S(=O)(=O)c1ccc(NC(=O)CNc2cc(S(=O)(=O)N3CCCC3)ccc2OCC(F)(F)F)cc1,-8,-1,-13,-3,-2,2,/
CCOc1ccc(-c2cc(C(=O)OC)nc3c2c(=O)n(C)c(=O)n3C)cc1,-7,/,/,-1,-2,/,/
CCOC(=O)Cc1nn(C)c(=O)c2ccccc12,16*,3,-8,1,4,2,0
O=c1c2ccccc2nc(/C=C/c2cccnc2)n1Cc1ccccc1,15*,0,-3,-2,2,3,55*
SMILES,RBBP9 inhibitor,Redox H2O2 prof,PKD1 kinase inh,Wee1 degr inh,p97 ATPase inh,Arbovirus anti,RBBP9 inh conf
O=S(=O)(c1cccs1)N1CN(Cc2ccco2)c2nc3ccccc3nc21,34*,/,/,1,5,/,0
Cc1cccc(C)c1NC(=S)N(CCCN1CCOCC1)Cc1cccnc1,4,0,-4,4,3,6,/
Oc1ccc(Nc2nc(-c3ccc(O)cc3)cs2)cc1,18*,1,-2,0,15*,-5,14*
NC(=O)COC(=O)C12CC3CC(CC(O)(C3)C1)C2,51*,0,-2,2,-2,-2,2
Nc1c(C(=O)Nc2ccccc2F)sc2nc(-c3ccco3)ccc12,6,-7,2,2,10,-3,/
CCOC(=O)C1=C(C)N(c2ccc(C)cc2)C(=O)/C1=C\c1ccc(O)c(OC)c1,15*,/,/,4,10,/,29*
CCOc1cc(S(=O)(=O)NCc2ccccn2)ccc1Cl,-8,0,5,-1,3,-1,/
CCn1cc(CNC(=O)CCc2nnc(CCC3CCCCC3)o2)cn1,-5,0,8,-2,-6,2,/
CN(C)C(=O)c1nc2ccccc2s1,-6,0,-8,2,1,5,/
O=c1c2ccccc2sn1-c1ccccc1,51*,0,3,-2,0,-41,50*
O=[N+]([O-])c1ccc(Nc2c3ccccc3nc3ccccc23)cc1,16*,-1,67*,4,10,-34,12
S=C(NCC1CC1)N/N=C/c1ccccc1Cl,-5,/,/,2,2,/,/
O=C(CNC(=O)c1cccs1)NCC(=O)OCc1cccc(Cl)c1,5,-4,3,-2,0,1,/
COc1cccc(NC(=O)Cn2c(=O)n(-c3ccccc3)c(=O)c3oc4ccccc4c32)c1,16*,0,0,-3,2,0,-3
CC1CCN(C(=O)C2CCN(S(=O)(=O)c3cccc4nonc34)CC2)CC1,-6,-5,-2,-2,-7,9,/
CC(=O)Nc1ccc(C(=O)Cn2c3[n+](c4c(F)c(F)ccc42)CCCCC3)cc1,4,0,6,-3,1,3,/
O=Cc1cc(N=Nc2cccc(C(=O)O)c2)ccc1O,18*,0,1,4,6,24,-2
CC(=O)C(C(C)=O)c1c(Cl)c(O)c(O)c2c(C(=O)c3ccccc3)coc12,26*,0,0,1,0,-43,34*
COc1ccc(C2CC23N=C(c2ccccc2)OC3=O)cc1 (stereo unspecified),-7,0,-2,-2,-7,6,/
COc1cc(-n2nnnc2SCC(=O)N2CCN(c3ccc(F)cc3)CC2)c(OC)cc1Cl,16*,3,-3,-3,10,6,5
Oc1ccc(Nc2nc3ccccc3nc2Nc2ccc(O)cc2)cc1,21*,1,4,2,11,-42,37*
Cc1cccc(N2CCN(C(=O)Cn3sc4nc(C)cc(C)c4c3=O)CC2C)c1 (stereo unspecified),19*,0,-8,2,5,-39,34*

# Screening data: PubChem BioAssay, several laboratories
